Screening results (PubChem)
Most compounds without a hit are left out; they make up all but 2.3% or so of the library.
TRPC4 PAM: TRPC4 (mouse) allosteric potentiation. B-score at 10 µM. HEK293 TRPC4beta/mu-opioid, DAMGO EC20, Fluo-4 Ca2+ flux; stronger effect = higher value. Q9QUQ5. 310,000 compounds, 0.42% hits. AID 2227;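 active means B-score of calcium response area above 5 SD of library B-scores, with initial fluorescence ratio within 5 SD of library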;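 further: B-score of integrated fluorescence ratio over time as area under calcium response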
TRPC4 inh: inhibitors of mouse TRPC4 channel; Q9QUQ5; HEK293 TRPC4beta/mu-opioid, DAMGO-evoked Fluo4 calcium flux; stronger effect = lower value; B-score at 10 µM; 300,000 compounds, 0.39% hits; AID 2247;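 active means B-score over 3 SD under the library average, no early fluorescence shift, positive overall ratio signal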
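Test system – stable TRPC4beta/mu-opioid receptor HEK293 cells · Probe or stimulus – DAMGO, a submaximal dose followed by a maximal one · Dosing – one concentration per compound · Signal – Fluo4 calcium fluorescence by kinetic imaging, 5 s 1 Hz baseline · Evaluation – per-well B score of integrated baseline-normalized Fluo4 ratio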
TRPC6 inhibitor: blocks the mouse TRPC6 cation channel | Q61143 | HEK293-TRPC6, membrane potential dye, ACh-evoked depolarization; stronger effect = lower value | B-score at 10 µM | 310,000 compounds, 1.1% hits | AID 2553;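 active means B-score under library mean minus 3 SD, initial fluorescence not abnormally high, positive integrated signal ratio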;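 further: B-score derived from integrated fluorescence ratio over the kinetic read; more negative B-score means stronger inhibition of depolarization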
Target sequence (Q61143 whole entry, looked up): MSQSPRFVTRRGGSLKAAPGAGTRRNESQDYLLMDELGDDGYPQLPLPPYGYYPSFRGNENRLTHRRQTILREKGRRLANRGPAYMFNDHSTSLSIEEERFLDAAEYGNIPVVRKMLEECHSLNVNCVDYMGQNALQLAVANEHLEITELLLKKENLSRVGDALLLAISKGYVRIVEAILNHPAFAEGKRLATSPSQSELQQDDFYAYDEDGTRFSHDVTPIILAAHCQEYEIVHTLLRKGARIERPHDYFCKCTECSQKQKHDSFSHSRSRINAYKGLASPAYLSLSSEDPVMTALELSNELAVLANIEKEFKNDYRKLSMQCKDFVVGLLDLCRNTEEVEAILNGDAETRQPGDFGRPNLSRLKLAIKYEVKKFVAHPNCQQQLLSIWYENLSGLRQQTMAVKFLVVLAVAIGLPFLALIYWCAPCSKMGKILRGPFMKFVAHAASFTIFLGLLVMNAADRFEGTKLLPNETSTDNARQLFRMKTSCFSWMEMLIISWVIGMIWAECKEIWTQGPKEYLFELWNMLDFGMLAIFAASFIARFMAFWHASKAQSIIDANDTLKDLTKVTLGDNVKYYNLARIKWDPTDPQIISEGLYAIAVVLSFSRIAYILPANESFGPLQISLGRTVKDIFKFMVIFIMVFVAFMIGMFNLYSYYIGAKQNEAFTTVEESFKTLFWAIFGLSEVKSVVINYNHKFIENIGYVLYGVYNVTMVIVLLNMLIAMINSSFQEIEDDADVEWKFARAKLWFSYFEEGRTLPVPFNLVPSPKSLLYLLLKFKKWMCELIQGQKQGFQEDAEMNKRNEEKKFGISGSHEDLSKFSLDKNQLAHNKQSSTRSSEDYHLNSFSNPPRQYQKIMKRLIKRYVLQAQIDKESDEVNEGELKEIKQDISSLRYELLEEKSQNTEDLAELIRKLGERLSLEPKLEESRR
TRPC6 act: activators of mouse TRPC6 channel | Q61143 | HEK293-TRPC6 membrane potential dye fluorescence; stronger effect = higher value | B-score at 10 µM | 310,000 compounds, 0.13% hits;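 active means B-score of the integrated fluorescence ratio above library mean plus 3 SD, and starting fluorescence ratio within library mean plus 5 SD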;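 further: higher score means more depolarization so channel activation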
CR mimetic SO: lowers age-related superoxide in aged yeast cells | AID 2690 | superoxide response (% of plate mean), % at 10 µM | S. cerevisiae aged cells, superoxide DHE fluorescence; stronger effect = lower value | 330,000 compounds, 0.18% hits;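 active means superoxide response under a set limit, about three screen SD below normal, cut at about 65% in these data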;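 further: yeast aged for seven days with compound at 30 °C before DHE staining; 100% = average MFI of all compound-treated wells on the plate with controls excluded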
TRPC4 agonist: opens the mouse TRPC4 cation channel. AID 2237. HEK293 TRPC4beta/mu-opioid, Fluo4 calcium fluorescence; stronger effect = higher value. 310,000 compounds, 0.49% hits. B-score at 10 µM. Q9QUQ5;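 active means B-score above 5 SD of library B-scores, and initial fluorescence ratio not above library mean plus 5 SD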;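 further: positive B-score marks a calcium rise read as TRPC4 activation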
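System: HEK293 cells stably co-expressing mouse TRPC4beta and mu-opioid receptor; Schedule: Fluo4 dye loading 45 min at room temperature, 110 s recording; Detection: Fluo4 fluorescence, kinetic; Evaluation: B-scored integrated calcium fluorescence ratio; Controls: buffer (low) and maximal DAMGO (high).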
TRPC4 sel inh 2: second selectivity test of TRPC6 inhibitors: effect on mouse TRPC4; shares compounds with TRPC6 inhibitor; HEK293 TRPC4/MOR, membrane potential dye fluorescence; channel activated by saturating DAMGO dose; inhibition, % at 10 µM; 920 compounds, 42% hits;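 active means compounds whose fluorescence signal differed from control wells by over 3 SD, either direction, in both duplicate plates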
TRPC4 spec: selectivity of TRPC6 inhibitors: effect on mouse TRPC4 | 920 compounds, 61% hits | HEK293 TRPC4/mu-opioid, membrane potential fluorescence | activity change, negative = inhibition, % at 10 µM | shares compounds with TRPC6 inhibitor;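 active means rise or fall in signal beyond 3 SD of buffer-only wells in both replicate plates, either sign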;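 further: integrated kinetic ratio of fluorescence range over baseline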
HEK293 MPD ctr 2-1: second check of TRPC6 inhibitor effects in parental HEK293 cells. parental HEK293 membrane potential dye fluorescence; maximal acetylcholine challenge after compound addition. signal change vs control, % at 10 µM. 920 compounds, 31% hits. shares compounds with TRPC6 inhibitor. AID 2779;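 active means membrane potential signal moving either way by over 3 SD of the maximum-effect control, in both duplicate plates, meaning non-specific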
HEK293 MPD ctr-1: checks TRPC6 inhibitor effects in parental HEK293 cells | 920 compounds, 60% hits | shares compounds with TRPC6 inhibitor | membrane potential signal change, % at 10 µM | parental HEK293 membrane potential dye fluorescence | AID 2780;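 active means membrane potential signal shifting up or down by more than 3 SD of buffer-only wells, on both duplicate plates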
HEK293 MPD ctr-2: parental HEK293 nonspecific activity of TRPC6 modulators; 2,400 compounds, 51% hits; shares compounds with TRPC6 inhibitor; membrane potential signal change, % at 10 µM; membrane potential dye fluorescence;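 active means membrane potential signal moves up or down beyond 5 SD from buffer-only wells, on both duplicate plates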
HEK293 MPD ctr 2-2: parental HEK293 nonspecific activity of TRPC6 modulators, second screen; shares compounds with TRPC6 inhibitor; membrane potential dye fluorescence; after compound, maximal acetylcholine stimulation; inhibition, % at 10 µM; 2,400 compounds, 14% hits;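 active means membrane potential signal drops by more than 5 SD from the mean control signal, in both duplicate plates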;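 further: plate controls were acetylcholine ECmax control wells for no effect and buffer only wells for full effect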
TRPC4 ctr mod: mouse TRPC4 off-target activity of TRPC6 modulators. percent change from control (negative = decrease, positive = increase), % at 10 µM. HEK293 TRPC4/mu-opioid, membrane potential fluorescence. shares compounds with TRPC6 inhibitor. 2,400 compounds, 69% hits;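 active means membrane potential signal moved up or down beyond 5 SD of buffer control wells, in both duplicate plates, actives on both sides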;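 further: plate controls were assay buffer wells for no effect and DAMGO maximal-effect wells for full effect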
TRPC4/MOR inh 2: second check of whether TRPC6 modulators also affect mouse TRPC4. shares compounds with TRPC6 inhibitor. HEK293 TRPC4/mu-opioid, membrane potential dye fluorescence; stimulated with maximal-effect DAMGO. inhibition, % at 10 µM. 2,400 compounds, 55% hits;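 active means drop in membrane potential signal beyond 5 SD of the control wells in both duplicate plates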;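 further: TRPC4 counter screen for TRPC6 hits run under conditions tuned for TRPC6 not TRPC4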
TRPC6 inh conf: mouse TRPC6 inhibitor confirmation; shares compounds with TRPC6 inhibitor; HEK293-TRPC6, membrane potential dye, ACh-evoked depolarization; inhibition, % at 10 µM; 3,300 compounds, 43% hits; AID 488960;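 active means fluorescence ratio falls more than 5 SD below the full-stimulation control mean, in both duplicate runs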;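 further: integrated fluorescence ratio of peak minus minimum over baseline after agonist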
TRPC6 act conf: confirmation of mouse TRPC6 activators. shares compounds with TRPC6 inhibitor. HEK293-TRPC6 membrane potential dye fluorescence, FDSS. activation, % at 10 µM. 2,800 compounds, 11% hits. AID 488961;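 active means ratio signal rise beyond 5 SD above unstimulated control wells' mean, seen in both duplicate runs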;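 further: plate controls were buffer EC0 wells for no effect and acetylcholine ECmax response for full effect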
Numbers without * were called inactive; i = inactive; . = not tested or not shown; + = active, no number.

SMILES | TRPC4 PAM | TRPC4 inh | TRPC6 inhibitor | TRPC6 act | CR mimetic SO | TRPC4 agonist | HEK293 MPD ctr-2 | HEK293 MPD ctr 2-2 | TRPC4 ctr mod | TRPC4/MOR inh 2 | TRPC6 inh conf | TRPC6 act conf | others
CCC(=O)N1CCN(c2ccc(NC(=O)COc3ccccc3Cl)cc2)CC1 | i | i | i | i | 87.5 | i | . | . | . | . | . | .
O=C(NCc1ccccc1)c1c[nH]c2ccc(S(=O)(=O)Nc3ccc4c(c3)OCCO4)cc2c1=O | i | i | -5.21* | i | 100.4 | i | i | i | i | i | i | i
Cc1cc(NC2CCCCC2)n2c(n1)nc1ccccc12 | i | i | -5.5* | i | 111.5 | i | i | i | i | i | i | i
Cc1ccc(Nc2nc(N)c3ccccc3n2)cc1C | i | i | -11.7* | i | 93.9 | i | -94.5%* | 65.0%* | -36.0%* | 78.0%* | 66.0%* | i
COc1cc2sc3cc(NCc4ccc(C)o4)ccc3c(=O)c2cc1OC | . | . | . | . | 120.3 | . | . | . | . | . | . | .
CCCn1c2ccc(F)cc2c2nnc(SCCN3CCCCC3)nc21 | i | i | i | i | 113.2 | i | . | . | . | . | . | .
COc1ccc(-n2c(-c3ccc(Br)cc3)nc(=S)c3c2CCCC3)cc1 | i | i | i | i | 117.1 | i | . | . | . | . | . | .
CN(C)CCCNS(=O)(=O)c1ccc(-n2nnc3ccccc32)c([N+](=O)[O-])c1 | i | i | i | i | 118.6 | i | . | . | . | . | . | .
Cn1c(-c2c(N)n(CCc3ccccc3)c3nc4ccccc4nc23)nc2ccccc21 | i | -6* | -5.74* | i | 72.5 | i | 264.0%* | i | 55.5%* | 79.5%* | i | i
COc1ccc(C(=O)NCCN2CCCC2)cc1[N+](=O)[O-] | i | i | i | i | 96.5 | i | . | . | . | . | . | .
COc1ccccc1N1C(=O)c2cccc3c(Cl)ccc(c23)C1=O | i | i | i | i | 101.5 | i | . | . | . | . | . | .
CCC(O)CNc1nc(SC)nc2sc3c(c12)CCN(C)C3 (stereo not given) | i | i | -7.15* | i | 90.2 | i | -167.0%* | i | -39.0%* | 36.0%* | i | i
O=C(CSc1nnc(NC(=O)c2cc(Br)ccc2Cl)s1)NCC1CCCO1 (stereo not given) | i | i | i | i | 103.1 | i | . | . | . | . | . | .
O=C(c1ccco1)N1CCN(S(=O)(=O)c2ccc(Br)cc2)CC1 | i | i | i | i | 119.9 | i | . | . | . | . | . | .
Cc1cc(=O)oc2cc(OCC(=O)NCCCN3CCCC3=O)ccc12 | i | i | i | i | 96.3 | i | . | . | . | . | . | .
CCN(CCN(C)C)C(=O)c1ccc2c(c1NCCO)C(=O)c1ccccc1C2=O | i | i | -5.89* | i | 145.0 | i | -168.0%* | i | -34.5%* | 49.0%* | 45.0%* | i
CCCCOC(=O)C[N+](C)(C)CCOC1CC2CCC1(C)C2(C)C (stereo not given) | i | i | -5.19* | i | 95.7 | i | 99.0%* | i | 23.0%* | i | 38.5%* | .
COc1cc(-c2nnc(NC(=O)c3ccc(S(=O)(=O)N4CCOCC4)cc3)o2)cc(OC)c1OC | i | i | i | i | 94.0 | i | . | . | . | . | . | .
C=CCn1c(=N)c(C(=O)NCCCOC)cc2c(=O)n3cccc(C)c3nc21 | i | i | -5.23* | i | 96.0 | i | 225.5%* | 83.0%* | 39.5%* | i | i | .
CCOC(=O)N1CCN(S(=O)(=O)c2ccc(OCC)cc2)CC1 | i | i | -6.19* | i | 93.5 | i | i | i | 31.0%* | i | i | .
Cc1nnsc1C(=O)NNc1ccc(C(C)(C)C)cc1 | i | i | i | i | 90.0 | i | . | . | . | . | . | .
Cc1cc(C)n2[nH]c(=O)c(N=Nc3ccc(S(N)(=O)=O)cc3)c2n1 | i | i | -14.6* | i | 99.4 | i | -397.0%* | 102.0%* | -59.5%* | 68.5%* | 79.0%* | i
CN1CCN(c2ccc(Nc3ccnc4cc(Cl)ccc34)cc2)CC1 | i | i | -6.4* | i | 95.5 | i | -106.5%* | i | -24.5%* | 52.0%* | 46.0%* | i
Cc1nc2cc(F)ccc2n1C1CCN(C(=O)c2ccc(F)cc2F)CC1 | i | i | i | i | 83.8 | i | . | . | . | . | . | .
CCOC(=O)c1c(CN2CCN(C)CC2)n(C)c2cc(Br)c(OC)cc12 | i | i | -5.49* | i | 110.2 | i | -113.0%* | i | -21.5%* | 72.0%* | 44.0%* | i
CN(C)CCCNc1nc(-c2ccc(Cl)cc2)nc2ccccc12 | i | i | -7.68* | i | 110.8 | i | . | . | . | . | 69.8%* | i | TRPC4 sel inh 2=53.0%*;TRPC4 spec=-31.0%*;HEK293 MPD ctr 2-1=34.5%*;HEK293 MPD ctr-1=-414.0%*
COc1ccc(/C=C2\SC(=NCc3ccccc3)NC2=O)cc1 | i | i | -6.21* | i | 119.8 | i | i | i | i | i | i | i
Cc1ccc(C(=O)N2CCN(c3ccccn3)CC2)cc1[N+](=O)[O-] | i | i | i | i | 90.4 | i | . | . | . | . | . | .
